Only some compounds are listed: those with a hit (about 1.7% of all), similar ones and a draw of the others.
DNMT1 inh: blocks human DNA methyltransferase DNMT1. P26358. DNMT1 molecular beacon, Hinp1I cleavage, fluorescence. inhibition (reported as % activation of signal), % at 10 µM. 360,000 tested, 0.83% active. AID 588458; in the data active = inhibition above about 50%
Scp-1 inhibitor: inhibitors of human Scp-1 phosphatase | Q9GZU7 | Recombinant Scp1, phosphopeptide, malachite green phosphate absorbance | inhibition, % at 20 µM | 340,000 tested, 0.88% active;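 active = inhibition above about 50% at 20 µM, limit read from the data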;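 also: plate controls were DMSO wells with enzyme for no effect and wells lacking enzyme for full effect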
Target sequence (Q9GZU7 76-261 limits assumed): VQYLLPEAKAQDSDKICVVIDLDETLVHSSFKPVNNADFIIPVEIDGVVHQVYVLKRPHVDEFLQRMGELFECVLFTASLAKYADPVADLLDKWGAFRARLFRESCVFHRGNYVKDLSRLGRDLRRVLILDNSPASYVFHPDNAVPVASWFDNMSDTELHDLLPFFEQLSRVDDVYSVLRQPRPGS
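System: truncated SCP-1 phosphatase (76-261aa); medium: Tris acetate buffer pH 5.5 with MgCl2 and Tween-20; incubation: 45 min room-temperature reaction, 5 min colour, 30 min stabiliser; compound: single 20 µM dose, 1% DMSO; reagent: Phosphorylated 17-residue peptide substrate; read-out: % inhibition at 20 µM; technique: colorimetric free-phosphate detection, absorbance 630 nm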
LMPTP inh: blocks human LMPTP phosphatase | recombinant LMPTP-A, OMFP fluorogenic substrate, fluorescence intensity | 360,000 tested, 0.22% active | P24666 | inhibition, % at 20 µM;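 active = compounds that cut the enzyme signal by at least half of the control window in the single-dose screen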;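 also: plate controls were DMSO wells with enzyme plus substrate for no effect and substrate without enzyme for full effect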
Target sequence (P24666 whole entry, looked up): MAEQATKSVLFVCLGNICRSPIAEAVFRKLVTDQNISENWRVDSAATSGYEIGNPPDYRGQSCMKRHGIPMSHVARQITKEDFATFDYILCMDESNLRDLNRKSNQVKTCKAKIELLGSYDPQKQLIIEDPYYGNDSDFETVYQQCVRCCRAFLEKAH
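Assay system: LMPTP-A phosphatase enzyme | Input: 0.625 nM enzyme | Also added: Fluorogenic phosphatase substrate OMFP at 400 µM final | Compound dosing: One test concentration per compound, 20 µM, with 3% DMSO overall | Schedule: 50 min enzyme reaction at room temperature, protected from light | Signal: Fluorescence intensity | Benchmarks: no-enzyme and uninhibited controls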
STEP inh: inhibitors of human striatal-enriched phosphatase STEP. P54829. 360,000 tested, 0.25% active. recombinant STEP, OMFP fluorogenic substrate, fluorescence. AID 588621. inhibition, % at 20 µM;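 active = inhibition at 20 µM, scaled per plate between control wells, above about 37%, limit read from the data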;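 also: 0% = DMSO with enzyme and substrate and 100% = substrate only without enzyme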
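System: STEP (striatal-enriched tyrosine phosphatase) enzyme, cell-free; medium: Bis-Tris pH 6.0 buffer with DTT, detergent; dosing: 20 µM, 1% DMSO; times: reaction 20 min, ambient temperature; detection: fluorescence, 480/540 nm; read-out basis: normalized % inhibition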
SUMO1-SIM PPI: SUMO1-SIM interaction modulation; P63165; SUMO1 binding to a labelled peptide, TR-FRET, 1 h; inhibition, % at 20 µM; 360,000 tested, 0.33% active; in the data active = inhibition above about 37%
Target sequence (P63165 whole entry, looked up): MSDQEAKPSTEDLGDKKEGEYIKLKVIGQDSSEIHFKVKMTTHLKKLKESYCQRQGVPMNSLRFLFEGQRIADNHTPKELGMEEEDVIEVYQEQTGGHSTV
Scp1 confirm: Scp-1 (human) inhibition, single-dose confirmed; shares compounds with Scp-1 inhibitor; recombinant SCP-1 catalytic domain, phosphate release, malachite green absorbance; inhibition, % at 20 µM; 2,500 tested, 61% active; AID 540281;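 also: plate controls were DMSO with enzyme for no effect and buffer wells lacking enzyme for full effect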
Scp-1 MG ctr: colorimetric interference in Scp-1 counter-screen; shares compounds with Scp-1 inhibitor; Colorimetric interference counterscreen, malachite green absorbance 630 nm; apparent inhibition (interference), % at 20 µM; 2,500 tested, under 10 active; AID 540313;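 also: compounds added after enzyme reaction finished so only phosphate colour detection is probed; plate controls were DMSO wells with completed Scp-1 reaction for no effect and substrate wells lacking enzyme for full effect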
Scp-1 Tm shift: Scp-1 (human) binding by thermal shift; thermal shift relative to vanadate control, % at 40 µM; AID 540329; Recombinant SCP1, Sypro Orange thermal shift Tm; shares compounds with Scp-1 inhibitor; 1,500 tested, 25% active;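 active = substances whose mean melting-temperature shift, as a percentage of the reference inhibitor's shift, reaches about 5.3%, limit read from the data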;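 also: 0% = Tm of DMSO wells and 100% = Tm with sodium orthovanadate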
DNMT1 inh conf: confirmation of human DNMT1 inhibitors; inhibition, % at 10 µM; 2,300 tested, 8% active; DNMT1 molecular beacon HinP1I cleavage, fluorescence; shares compounds with DNMT1 inh;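 active = average inhibition of at least 30% in the single-concentration confirmation test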
DNMT1 interf: beacon fluorescence artifact counter-screen; AID 602387; DNMT1 molecular beacon spectral interference counterscreen, fluorescence 485/520; activation (fluorescence interference), % at 10 µM; shares compounds with DNMT1 inh; 2,300 tested, 1% active;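 active = activation of at least 30% at 10 µM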;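 also: DNMT1 catalytic domain with a HinP1I cleavage step and a FAM/dabcyl DNA beacon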
* = called active by the depositor; . = no result given.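 The calls were made as follows, unless noted: active = inhibition of at least 30% at 20 µM; inactive = the rest.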

SMILES	DNMT1 inh	Scp-1 inhibitor	LMPTP inh	STEP inh	SUMO1-SIM PPI	Scp1 confirm	Scp-1 MG ctr	Scp-1 Tm shift	DNMT1 inh conf	DNMT1 interf
Cc1ccc(C(=O)Nc2ccc3c4c(cccc24)CC3)cc1[N+](=O)[O-]	-5.4	-7.3	-0.9	-0.6	-4.4	.	.	.	.	.
Cc1ccc(-c2nnc(-c3ccc(NC(=O)Cc4cccs4)cc3)o2)cc1	49.0	37.2	3.9	3.6	-1.3	.	.	.	7.1	-1.3
Cc1cccc(NC(=O)CNC(=O)CCc2nc3sc4c(c3c(=O)[nH]2)CCCC4)c1C	84.0*	73.2*	36.2	11.6	21.2	75.5*	-15.1	12.7*	26.1	13.9
C=CCN(c1nc(C)cc(OC)n1)S(=O)(=O)c1ccccc1	-3.2	0.1	0.8	2.5	1.1	.	.	.	.	.
CC(=O)c1ccc2ccccc2c1OC(=O)c1ccncc1	3.1	.	-1.1	-2.1	-9.4	.	.	.	.	.
O=c1c2ccccc2nc2sc(Nc3ccc(F)cc3)nn12	49.6	92.4*	3.7	36.9	-61.3	74.3*	-17.3	-10.2	1.9	-1.3
CS(=O)(=O)c1ccc(-c2sc3ccccc3c2C(=O)N2CCN(c3ccc(F)cc3)CC2)cc1	60.1*	68.4*	6.4	-2.7	-0.7	63.2*	-10.1	4.2	9.9	0.8
Cc1cccc2sc(NC(=O)C3CCN(S(=O)(=O)c4cc([N+](=O)[O-])ccc4Cl)CC3)nc12	56.9*	79.6*	5.1	12.1	4.3	53.8*	-18.6	11.7*	0.7	-0.8
CCC1CCCCN1CCCNC(=O)Cn1c2ccccc2c2nc(=O)cc(C)n21 (stereo unspecified)	3.7	0.0	-0.3	-0.9	-4.4	.	.	.	.	.
COCCn1c(C)cc(C(=O)COC(=O)c2cc3c(s2)CCC3)c1C	104.9*	51.6*	7.9	-1.5	6.0	70.4*	-9.8	-21.5	4.8	4.0
CCOc1cccc(CNc2ccc(O)cc2)c1OCc1ccc(Cl)cc1	-30.3	0.0	12.4	-3.5	27.0	.	.	.	.	.
O=C(NCc1ccc(F)cc1)c1c2c(nc3ccccc13)CCC2	57.0*	52.2*	6.5	4.6	7.9	60.4*	-11.2	12.0*	14.4	3.6
Cc1occc1C(=O)NCc1cccc(CNC(=O)c2ccoc2C)c1	51.0*	50.5*	6.9	3.7	25.0	73.3*	-9.0	4.8	18.1	3.1
Cc1ccc(-c2nc3ccccc3o2)cc1NC(=S)NC(=O)c1cc2ccccc2o1	48.7	-7.1	0.1	1.3	-1.7	.	.	.	.	.
N=C1/C(=C/c2ccco2)C(=O)N=C2SC(CC(=O)N3CCCC3)=NN12	63.7*	73.3*	4.3	13.1	4.3	62.9*	-15.0	-4.7	6.2	5.5
O=C(COC(=O)Cc1ccc(Cl)cc1)NCc1ccco1	88.2*	81.8*	-0.8	6.9	19.1	71.4*	-4.3	1.9	8.0	2.2
Cc1nc2ccccn2c1C(=O)N/N=C/c1ccc([N+](=O)[O-])o1	64.1*	67.0*	4.5	2.9	0.5	52.8*	-15.9	11.7*	5.0	-2.4
Cc1ccc(C(=O)Nc2cccc(C(F)(F)F)c2)cc1NC(=O)c1ccno1	-3.8	-4.4	-0.3	-2.6	3.1	.	.	.	.	.
O=C(COC(=O)c1ccccc1)NCc1ccco1	74.1*	104.4*	14.2	-1.6	2.7	63.2*	-8.7	-18.3	6.0	4.2
COc1cc(/C=N/Nc2ccc(F)cc2F)cc(OC)c1OC	-0.3	-8.7	0.8	2.2	-4.2	.	.	.	.	.
COC(=O)N/N=C/c1ccc(OC(=O)/C=C/c2ccco2)cc1	52.8*	55.5*	4.9	5.6	-12.5	9.4	-21.1	.	2.8	5.9
Cc1cc(Br)ccc1SCC(=O)OCC(=O)NCc1ccco1	82.1*	75.2*	5.8	6.9	19.5	61.3*	-17.2	1.0	9.0	-2.1
O=C(O)C1C2C=CC(CC2)C1C(=O)O (stereo unspecified)	77.0*	102.2*	-0.3	34.6	33.7	71.8*	-9.8	1.1	4.3	5.8
O=C(NC1=NCCS1)C1CCN(S(=O)(=O)c2cc([N+](=O)[O-])ccc2Cl)CC1	75.9*	90.7*	18.1	1.8	-20.8	77.0*	-5.4	11.4*	2.0	-1.6
CSc1ccc(/C=C(\C(=O)O)c2ccc(S(=O)(=O)N3CCCC3)s2)cc1	86.5*	69.2*	18.9	2.4	-2.6	67.9*	-13.1	5.6*	11.2	3.5
SMILES	DNMT1 inh	Scp-1 inhibitor	LMPTP inh	STEP inh	SUMO1-SIM PPI	Scp1 confirm	Scp-1 MG ctr	Scp-1 Tm shift	DNMT1 inh conf	DNMT1 interf
Cc1ccc(CNC(=O)c2ccc(-n3cccc3)cc2)cc1	94.8*	54.7*	12.4	4.5	3.6	64.2*	-7.3	-2.0	12.7	4.9
CCN1C(C)=CC(=O)[C@@H](O)[C@H]1c1ccccc1Br	6.1	-7.7	-1.0	0.1	-0.4	.	.	.	.	.
CCCCCCCCCCCCCCCC[n+]1ccccc1	-0.8	8.9	-0.2	2.6	-8.6	.	.	.	.	.
CCN(CC(=O)Nc1ccccc1C(F)(F)F)C(=O)c1cc2c(s1)CCCCC2	0.8	-4.8	0.6	-1.1	0.3	.	.	.	.	.
N=C1/C(=C/c2ccc(Br)o2)C(=O)N=C2SC(CC(=O)N3CCCC3)=NN12	66.5*	87.9*	8.8	9.0	57.2*	58.0*	-9.6	8.1*	19.6	0.6
O=C(NCCc1ccccc1O)c1cc2c(cc1[N+](=O)[O-])OCO2	42.9	-0.3	-1.2	-1.7	-32.9	.	.	.	1.4	4.9
COc1ccccc1NC(=O)CCc1nnc2ccc(N3CCCCC3)nn12	-0.5	-5.2	-0.5	-2.6	-2.8	.	.	.	.	.
Cc1ccc(CCN2CC(C(=O)NCCCN3CCOCC3)CC2=O)cc1 (stereo unspecified)	2.1	-1.9	-3.2	-8.3	-1.6	-9.3	-10.9	.	.	.
CN(C)c1ccc(-c2ccnc3c2CC(C)(C(=O)Nc2ccc(F)c(Cl)c2)O3)cc1 (stereo unspecified)	-12.4	.	4.6	-1.1	2.9	.	.	.	.	.
CC1(C)CC(N2CCCC2)=CC(=[N+]2CCCCCC2)C1	2.2	19.4	-0.9	-0.3	0.5	.	.	.	.	.
O=C(OC1CCOC1=O)c1ccccc1C(=O)c1ccc(Cl)c([N+](=O)[O-])c1 (stereo unspecified)	12.3	17.8	0.9	-2.6	-21.5	.	.	.	.	.
CCOc1ccc(C(C)=O)cc1N1C(=O)C2C3C=CC(C3)C2C1=O (stereo unspecified)	70.3*	56.0*	-0.5	4.5	1.8	31.4*	-20.3	-7.1	4.0	1.2
